Source: ChEMBL document CHEMBL1221269, “Synthesis of 3,3-diindolyl oxyindoles efficiently catalysed by FeCl3 and their in vitro evaluation for anticancer activity” (Bioorg Med Chem Lett, 2010)
pIC50: −log10 of the molar value. Activity calls are given as the source filed them. The calls are words filed in the database; no cut-off is given here.

Assays:
Type in all cases: functional, cell-based
[1] = system: MCF7; experiment: Cytotoxicity against human MCF7 cells after 48 hrs by MTT assay; conditions: MCF7, 48 h
Procedure, shortened: (§1)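 Cells seeded at 2.0×10^4 per well in 96-well plates, exposed to a range of test concentrations for 48 h. Medium then replaced with fresh medium containing MTT at 100 µg/mL for 2–3 h. Formazan dissolved in DMSO, OD read at 540 nm with 620 nm reference. Viability taken as treated vs untreated absorbance. IC50 in µM, mean of three separate experiments. Highest concentration tested 100 µM.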

[2] = system: HepG2; experiment: Cytotoxicity against human HepG2 cells after 48 hrs by MTT assay; conditions: HepG2, 48 h; procedure, shortened: as §1
[3] = system: A549; experiment: Cytotoxicity against human A549 cells after 48 hrs by MTT assay; conditions: A549, 48 h; procedure, shortened: as §1
[4] = system: DU-145; experiment: Cytotoxicity against human DU145 cells after 48 hrs by MTT assay; conditions: DU-145, 48 h; procedure, shortened: as §1
[5] = system: SK-N-SH; experiment: Cytotoxicity against human SK-N-SH cells after 48 hrs by MTT assay; procedure, shortened: as §1
[6] = system: MCF7; experiment: Cytotoxicity against human MCF7 cells at up to 100 uM after 48 hrs by MTT assay; procedure, shortened: as §1

| SMILES | pIC50 [1] | pIC50 [2] | pIC50 [3] | pIC50 [4] | pIC50 [5] | Activity [6] |
| --- | --- | --- | --- | --- | --- | --- |
| COc1cccc2[nH]cc(C3(c4c[nH]c5cccc(OC)c45)C(=O)Nc4ccccc43)c12 | 4.85 | 5.05 | 4.82 | 5.30 | 5.33 |  |
| Cn1cc(C2(c3cn(C)c4ccccc34)C(=O)Nc3ccc(F)cc32)c2ccccc21 | 5.04 | 4.89 | 4.76 | 4.96 | 5.19 |  |
| O=C1Nc2ccccc2C1(c1c[nH]c2ccc(Cl)cc12)c1c[nH]c2ccc(Cl)cc12 |  | 4.84 | 5.08 | 5.09 | 5.03 | inactive |
| O=C1Nc2ccc(F)cc2C1(c1c[nH]c2ccc(Cl)cc12)c1c[nH]c2ccc(Cl)cc12 | 4.61 | 4.78 | 4.92 | 4.71 | 5.07 |  |
| COc1ccc2c(C3(c4c[nH]c5cc(OC)ccc45)C(=O)Nc4ccccc43)c[nH]c2c1 | 4.34 | 4.92 | 5.11 | 5.92 | 4.87 |  |
| COc1ccc2[nH]cc(C3(c4c[nH]c5ccc(OC)cc45)C(=O)Nc4ccccc43)c2c1 | 4.47 | 4.52 | 4.95 | 5.66 | 5.41 |  |
| O=C1Nc2ccccc2C1(c1c[nH]c2ccccc12)c1c[nH]c2ccccc12 | 4.30 | 4.69 | 5.07 | 5.06 | 4.95 |  |
| O=C1Nc2ccc(F)cc2C1(c1c[nH]c2ccc([N+](=O)[O-])cc12)c1c[nH]c2ccc([N+](=O)[O-])cc12 |  | 4.62 | 5.11 | 5.12 | 5.17 | inactive |
| O=C1Nc2ccccc2C1(c1c[nH]c2ccc(Br)cc12)c1c[nH]c2ccc(Br)cc12 | 4.33 | 4.80 | 5.10 | 5.44 | 4.88 |  |
| COc1ccc2c(C3(c4c[nH]c5cc(OC)ccc45)C(=O)Nc4ccc(F)cc43)c[nH]c2c1 | 4.92 | 4.80 | 4.84 | 4.88 | 5.39 |  |
| COc1ccc2[nH]cc(C3(c4c[nH]c5ccc(OC)cc45)C(=O)Nc4ccc(F)cc43)c2c1 |  | 4.44 | 4.97 | 5.44 | 5.15 | inactive |
| Cn1cc(C2(c3cn(C)c4ccccc34)C(=O)Nc3ccccc32)c2ccccc21 |  | 4.92 | 5.00 | 5.25 | 5.29 | inactive |
| O=C1Nc2ccc(F)cc2C1(c1c[nH]c2ccc(Br)cc12)c1c[nH]c2ccc(Br)cc12 | 4.89 | 4.89 | 4.99 | 4.79 | 5.55 |  |
| O=C1Nc2ccccc2C1(c1c[nH]c2ccc([N+](=O)[O-])cc12)c1c[nH]c2ccc([N+](=O)[O-])cc12 |  | 4.63 | 4.99 | 5.10 | 4.93 | inactive |
| O=C1Nc2ccc(F)cc2C1(c1c[nH]c2ccccc12)c1c[nH]c2ccccc12 | 4.63 | 5.18 | 4.90 | 4.89 | 4.17 |  |
| COc1cccc2[nH]cc(C3(c4c[nH]c5cccc(OC)c45)C(=O)Nc4ccc(F)cc43)c12 | 5.12 | 4.74 | 5.11 | 5.03 | 4.92 |  |
